In data set [1] the target is P2Y purinoceptor 1 (Homo sapiens, UniProt P47900). The data set is described as follows: Antagonist activity at P2Y1 receptor in washed human platelets assessed as 1 uM 2-methylthio-ADP-induced calcium flux by FLIPR assay. It counts as functional. (Calcium flux is commonly read through the fluorescence of an indicator in the cells.)
Data set [2] can be described thus: Oral bioavailability in rat at 0.5 mg/kg by cassette dosing method. The data set is classed as ADME, organism-based. Conditions: in vivo.
Data set [3] is described as follows: Metabolic stability in mouse liver microsomes assessed as compound remaining at 0.5 uM after 10 mins. The data set is classed as ADME. Conditions: read-out: Stability. The method, boiled down: (§1)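 Compound at 0.5 μM incubated 10 min with 1 mg/mL human, rat or mouse liver microsomes; percentage of parent remaining reported.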
Background: Liver microsomes are vesicles of endoplasmic reticulum, rich in cytochrome P450 enzymes.

Data set [4] in a line: Metabolic stability in rat liver microsomes assessed as compound remaining at 0.5 uM after 10 mins. The data set is classed as ADME. Conditions: read-out: Stability. The essentials:
as §1

A short description of data set [5]: Volume of distribution at steady state in rat at 0.5 mg/kg by cassette dosing method. Conditions: in vivo, read-out: Vdss. It counts as ADME, organism-based. On the set-up: dose 0.5 mg/kg.
Data set [6] is described as follows: Metabolic stability in human liver microsomes assessed as compound remaining at 0.5 uM after 10 mins. The data set is classed as ADME. Particulars: read-out: Stability. The essentials:
as §1

A short description of data set [7]: Antagonist activity at P2Y1 receptor in platelet-enriched rabbit plasma assessed as 10 uM ADP-induced platelet aggregation preincubated for 1 min followed by ADP induction measured at 5 mins by aggregometric analysis. Conditions: Oryctolagus cuniculus. It counts as cell-free.
Data set [8] in a line: Clearance in rat at 0.5 mg/kg by cassette dosing method. The data set is classed as ADME, organism-based. On the set-up: dose 0.5 mg/kg. Conditions: in vivo.
Data set [9] can be described thus: Aqueous solubility of the compound at pH 3 using compound in amorphous solid form. The data set is classed as physicochemical. Conditions: buffer.
For data set [10], the system named is Oryctolagus cuniculus. As to the kind of experiment: Induction of bleeding time in rabbit model of electrically-induced carotid artery thrombosis administered 30 mins before electrical stimulation. The data set is classed as organism-based. Conditions: in vivo, 0.5 h. The method, boiled down:
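Rabbits received an iv bolus plus continuous infusion (0.003 + 0.01 up to 0.3 + 1 mg/kg + mg·kg−1·h−1), started 30 min before carotid electrical stimulation and maintained throughout. Vehicle was 10% DMAc/2.5% PVP-K12/1% Pluronic F-108/D5W. Bleeding time was recorded up to 20 min after cuticle incision and expressed as fold of vehicle; mean ± SEM, n = 5–8 per group.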

Data set [11] concerns Oryctolagus cuniculus. As to the kind of experiment: Antithrombotic activity in rabbit model of electrically-induced carotid artery thrombosis assessed as reduction in thrombus formation dosed 30 mins before electrical stimulation. The data set is classed as functional, organism-based.
Data set [12] deals with hERG (KCNH2) (Homo sapiens, UniProt Q12809). The data set is described as follows: Inhibition of human ERG at 1 uM by patch clamp assay. On the technique in general: Patch clamp records ionic current or voltage across a cell membrane.
Data set [13] concerns the target P2Y purinoceptor 2 (Homo sapiens, UniProt P41231). The data set is described as follows: Antagonist activity at P2Y2 receptor (unknown origin).
The target in data set [14] is P2Y purinoceptor 12 (Homo sapiens, UniProt Q9H244). The data set is described as follows: Antagonist activity at P2Y12 receptor (unknown origin).
In data set [15] the test system is Oryctolagus cuniculus. As to the kind of experiment: Induction of bleeding time in rabbit model of electrically-induced carotid artery thrombosis at 80% antithrombotic dose administered 30 mins before electrical stimulation (reference value: 1 +/- 0.05). The data set is classed as organism-based. Particulars: in vivo, 0.5 h.
Data set [16] deals with Oryctolagus cuniculus. The data set is described as follows: Induction of bleeding time in rabbit model of electrically-induced carotid artery thrombosis at 0.03 mg/kg, iv + 0.1 mg/kg/hr, iv dosed 30 mins before electrical stimulation (reference value: 1 +/- 0.05). The data set is classed as organism-based. Particulars: in vivo, 0.5 h.
The subject of data set [17] is Oryctolagus cuniculus. The data set is described as follows: Antithrombotic activity in rabbit model of electrically-induced carotid artery thrombosis assessed as reduction in thrombus formation at 0.3 mg/kg, iv + 1 mg/kg/hr, iv dosed 30 mins before electrical stimulation (reference value: 3 +/- 2%). The data set is classed as functional.
Data set [18] concerns Oryctolagus cuniculus. As to the kind of experiment: Antithrombotic activity in rabbit model of electrically-induced carotid artery thrombosis assessed as reduction in thrombus formation at 0.01 mg/kg, iv + 0.033 mg/kg/hr, iv dosed 30 mins before electrical stimulation (reference value: 3 +/- 2%). The data set is classed as functional.
Data set [19] is described as follows: Half life in rat at 0.5 mg/kg, iv by discrete dosing method. The data set is classed as ADME, organism-based. The arrangement: dose 0.5 mg/kg, route intravenous. Conditions: in vivo. The method, boiled down: (§2)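 Discrete rat PK; 0.5 mg/kg iv given in solution in DMAc/cremophor/EtOH/water (10/10/10/70).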
Data set [20] in a line: Clearance in rat at 0.5 mg/kg, iv by discrete dosing method. It counts as ADME, organism-based. The arrangement: dose 0.5 mg/kg, route intravenous. Conditions: in vivo. The method, boiled down:
as §2

The test system of data set [21] is Oryctolagus cuniculus. As to the kind of experiment: Antithrombotic activity in rabbit model of electrically-induced carotid artery thrombosis assessed as reduction in thrombus formation at 0.003 mg/kg, iv + 0.01 mg/kg/hr, iv dosed 30 mins before electrical stimulation (reference value: 3 +/- 2%). The data set is classed as functional.
Data set [22] has as its system Oryctolagus cuniculus. The data set is described as follows: Induction of bleeding time in rabbit model of electrically-induced carotid artery thrombosis at 0.003 mg/kg, iv + 0.01 mg/kg/hr, iv dosed 30 mins before electrical stimulation (reference value: 1 +/- 0.05). Particulars: in vivo, 0.5 h. The data set is classed as organism-based.
Data set [23] relates to Oryctolagus cuniculus. As to the kind of experiment: Antithrombotic activity in rabbit model of electrically-induced carotid artery thrombosis assessed as reduction in thrombus formation at 0.03 mg/kg, iv + 0.1 mg/kg/hr, iv dosed 30 mins before electrical stimulation (reference value: 3 +/- 2%). The data set is classed as functional.
Data set [24] is described as follows: Oral bioavailability in rat at 15 mg/kg by discrete dosing method. The data set is classed as ADME, organism-based. Conditions: in vivo. The method, boiled down:
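Discrete rat PK; 15 mg/kg oral and 0.5 mg/kg iv, both in solution in DMAc/cremophor/EtOH/water (10/10/10/70).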

For data set [25], the system named is Oryctolagus cuniculus. As to the kind of experiment: Induction of bleeding time in rabbit model of electrically-induced carotid artery thrombosis at 90% antithrombotic dose administered 30 mins before electrical stimulation (reference value: 1 +/- 0.05). It counts as organism-based. Conditions: in vivo, 0.5 h.
Data set [26] deals with Oryctolagus cuniculus. The data set is described as follows: Antithrombotic activity in rabbit model of electrically-induced carotid artery thrombosis assessed as reduction in thrombus formation at 0.1 mg/kg, iv + 0.033 mg/kg/hr, iv dosed 30 mins before electrical stimulation (reference value: 3 +/- 2%). The data set is classed as functional.
Data set [27] concerns Oryctolagus cuniculus. As to the kind of experiment: Induction of bleeding time in rabbit model of electrically-induced carotid artery thrombosis at 0.01 mg/kg, iv + 0.033 mg/kg/hr, iv dosed 30 mins before electrical stimulation (reference value: 1 +/- 0.05). The data set is classed as organism-based. Particulars: in vivo, 0.5 h.
Data set [28] in a line: Volume of distribution in rat at 0.5 mg/kg, iv by discrete dosing method. Conditions: in vivo. The data set is classed as ADME, organism-based. On the set-up: dose 0.5 mg/kg, route intravenous. The essentials: as §2
Data set [29] relates to Oryctolagus cuniculus. As to the kind of experiment: Induction of bleeding time in rabbit model of electrically-induced carotid artery thrombosis at 0.1 mg/kg, iv + 0.033 mg/kg/hr, iv dosed 30 mins before electrical stimulation (reference value: 1 +/- 0.05). It counts as organism-based. Particulars: in vivo, 0.5 h.
The test system of data set [30] is Oryctolagus cuniculus. The data set is described as follows: Induction of bleeding time in rabbit model of electrically-induced carotid artery thrombosis at 0.3 mg/kg, iv + 1 mg/kg/hr, iv dosed 30 mins before electrical stimulation (reference value: 1 +/- 0.05). Particulars: in vivo, 0.5 h. It counts as organism-based.
Data set [31] is described as follows: Aqueous solubility of the compound. It counts as physicochemical. Conditions: buffer. The method, boiled down: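 Amorphous solid; solubility measured at pH 3.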

In brackets after ≈: the same amount, converted by molar mass. Activity calls are given as the source filed them. Bounds are passed on as bounds.

Chain of hERG (KCNH2) (Q12809 whole entry): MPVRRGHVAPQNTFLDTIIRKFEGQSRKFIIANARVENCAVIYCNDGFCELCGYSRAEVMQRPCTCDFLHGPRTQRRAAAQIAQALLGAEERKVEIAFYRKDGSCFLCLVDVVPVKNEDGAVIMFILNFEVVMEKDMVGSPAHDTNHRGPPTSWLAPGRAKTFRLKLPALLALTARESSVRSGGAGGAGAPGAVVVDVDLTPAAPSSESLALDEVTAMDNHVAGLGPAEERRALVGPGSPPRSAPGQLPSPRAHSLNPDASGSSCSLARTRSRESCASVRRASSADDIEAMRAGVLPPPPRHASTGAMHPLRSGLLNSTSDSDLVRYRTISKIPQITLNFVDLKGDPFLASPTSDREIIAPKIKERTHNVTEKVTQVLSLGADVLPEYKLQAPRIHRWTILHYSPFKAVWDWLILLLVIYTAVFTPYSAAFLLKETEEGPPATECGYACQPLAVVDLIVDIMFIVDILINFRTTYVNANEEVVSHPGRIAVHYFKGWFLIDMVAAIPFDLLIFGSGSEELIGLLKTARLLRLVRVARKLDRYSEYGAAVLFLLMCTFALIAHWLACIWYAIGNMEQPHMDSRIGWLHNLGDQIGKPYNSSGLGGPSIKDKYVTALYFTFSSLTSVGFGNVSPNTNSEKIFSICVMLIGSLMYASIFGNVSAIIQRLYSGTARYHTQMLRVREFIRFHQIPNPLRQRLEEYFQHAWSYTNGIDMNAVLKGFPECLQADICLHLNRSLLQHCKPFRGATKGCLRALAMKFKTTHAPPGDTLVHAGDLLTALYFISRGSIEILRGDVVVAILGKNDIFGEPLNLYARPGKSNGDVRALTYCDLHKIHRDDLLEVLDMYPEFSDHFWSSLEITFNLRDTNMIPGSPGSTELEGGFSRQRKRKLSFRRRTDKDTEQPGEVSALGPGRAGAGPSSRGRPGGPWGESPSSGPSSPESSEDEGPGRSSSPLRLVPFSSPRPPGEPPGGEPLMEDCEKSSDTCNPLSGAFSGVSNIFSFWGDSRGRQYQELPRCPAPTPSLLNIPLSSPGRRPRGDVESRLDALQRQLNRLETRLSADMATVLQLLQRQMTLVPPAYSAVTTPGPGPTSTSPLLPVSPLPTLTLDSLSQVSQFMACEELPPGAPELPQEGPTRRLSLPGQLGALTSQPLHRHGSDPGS
Chain of P2Y purinoceptor 1 (P47900 whole entry): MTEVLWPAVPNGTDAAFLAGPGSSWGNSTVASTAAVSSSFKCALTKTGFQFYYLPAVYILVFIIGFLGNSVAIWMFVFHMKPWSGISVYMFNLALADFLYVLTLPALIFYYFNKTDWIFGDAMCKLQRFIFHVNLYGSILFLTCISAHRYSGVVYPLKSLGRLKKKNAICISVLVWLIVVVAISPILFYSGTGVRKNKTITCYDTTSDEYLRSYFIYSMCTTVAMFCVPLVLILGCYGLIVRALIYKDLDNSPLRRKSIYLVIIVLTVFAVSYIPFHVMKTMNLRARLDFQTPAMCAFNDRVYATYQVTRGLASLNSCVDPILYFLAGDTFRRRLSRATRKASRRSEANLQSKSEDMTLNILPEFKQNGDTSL
Chain of P2Y purinoceptor 2 (P41231 whole entry): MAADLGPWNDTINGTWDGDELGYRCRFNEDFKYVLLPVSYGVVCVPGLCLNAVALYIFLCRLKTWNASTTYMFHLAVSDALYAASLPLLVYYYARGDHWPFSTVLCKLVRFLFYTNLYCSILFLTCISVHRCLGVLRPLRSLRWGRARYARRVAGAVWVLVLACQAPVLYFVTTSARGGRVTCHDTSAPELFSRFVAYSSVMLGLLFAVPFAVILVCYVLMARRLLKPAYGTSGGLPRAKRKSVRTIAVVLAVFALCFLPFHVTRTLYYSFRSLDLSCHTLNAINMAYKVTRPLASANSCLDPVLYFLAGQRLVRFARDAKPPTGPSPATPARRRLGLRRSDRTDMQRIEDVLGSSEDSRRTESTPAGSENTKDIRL
Chain of P2Y purinoceptor 12 (Q9H244 whole entry): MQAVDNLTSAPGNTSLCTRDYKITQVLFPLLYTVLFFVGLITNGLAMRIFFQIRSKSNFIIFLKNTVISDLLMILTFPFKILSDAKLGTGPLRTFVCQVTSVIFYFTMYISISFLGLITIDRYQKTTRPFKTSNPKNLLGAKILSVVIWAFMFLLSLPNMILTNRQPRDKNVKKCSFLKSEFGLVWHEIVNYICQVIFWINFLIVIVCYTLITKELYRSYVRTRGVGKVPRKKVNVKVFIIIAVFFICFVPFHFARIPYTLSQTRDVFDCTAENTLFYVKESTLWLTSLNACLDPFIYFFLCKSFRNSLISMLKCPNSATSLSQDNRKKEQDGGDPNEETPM

For the molecule `CC(C)(C)CN1CCC2(CC1)CN(c1ccccc1NC(=O)Nc1nc3ccc(Cl)nc3s1)c1c(O)cc(F)c(-c3ccc(F)cc3)c12`, the IC50 (commonly the concentration at which inhibition is half-maximal) in data set [1] is 0.12 nM; in [7] it was 590 nM; in [13], above 10 µM; in data set [14], above 10 µM. The bioavailability – broadly, dose-corrected exposure relative to a reference, in per cent – in data set [2] stood at 30%. Moreover, the remaining at 10 min, 0.5 µM in data set [3] is 100%; in data set [4], 93%; in data set [6], 100%. In addition, the Vd in [5] came out at 2.1 L/kg. In addition, the clearance (in general, a measure of how efficiently the substance is removed, as volume per time) in [8] came out at 4 mL/min/kg. Besides, the concentration in solution in data set [9] (solubility) came to 3 µg/mL (≈ 4.35 µM). Further, the Activity entry in [10] is “Non-toxic”. Also, the inhibition (usually the percentage by which the read-out fell short of the control) in data set [11] was “Active”. This molecule showed an inhibition at 1 µM in [12] of 96%.
`COC(=O)[C@H](c1ccccc1Cl)N1CCc2sccc2C1` [CLOPIDOGREL]: the inhibition result in data set [11] is “Active”. Besides, the “fold change (FC)” value in data set [15] worked out at 6.
Consider `CC(C)(C)CN1CCC2(CC1)CN(c1ccccc1NC(=O)Nc1nc3ccc(Cl)nc3s1)c1c(O)ccc(Cl)c12`, for which, in [3], the remaining at 10 min, 0.5 µM was 84%. Moreover, the Vd in data set [5] came out at 5.4 L/kg. This molecule displayed a clearance in [8] of 10.4 mL/min/kg. For the same molecule, in data set [12], the inhibition at 1 µM was determined as 57%.
Turning to `CC1(C)CN(c2ccccc2NC(=O)Nc2ccc(OC(F)(F)F)cc2)c2c(O)cc(F)c(-c3ccc(Cl)cc3)c21`, the “fold change (FC)” value was 2.7 in [16]; 1.1 in [22]; 4.7 in data set [25]; 1.4 in data set [27]; 3.7 in [29]; 4.7 in [30]. Besides, the IC50 in [1] was determined as 1.06 nM; in data set [7] it was 87 nM. Also, the “inhibition (INH)” value in data set [17] turned out to be 95%; in [18], 46%; in data set [21], 22%; in [23] it was 50%; in data set [26], 72%. Also, the remaining at 10 min, 0.5 µM in [3] is 79%; in data set [4], 90%; in data set [6], 83%. For the same molecule, the half-life (commonly the time needed for the level to fall by half in the phase considered) in data set [19] is 720 min. The molecule further yielded a clearance in [20] of 1.3 mL/min/kg. In addition, in data set [24], the bioavailability is 10%. Besides, the Vd in data set [28] was determined as 0.4 L/kg. For the same molecule, the solubility – broadly, the concentration that dissolves in the medium under given conditions – in [31] was below 1 µg/mL.

The values above are taken from ChEMBL document CHEMBL3352472, “Discovery of 4-aryl-7-hydroxyindoline-based P2Y1 antagonists as novel antiplatelet agents” (J Med Chem, 2014).
